Laboratory results published in ChEMBL document CHEMBL4406880, “Design, synthesis, and bioactivity of dihydropyrimidine derivatives as kinesin spindle protein inhibitors” (Bioorg Med Chem, 2019).

What was measured:
Format in all cases: functional
SNB-19 = assay: Growth inhibition of human SNB19 cells assessed as growth percentage at 10 uM incubated for 48 hrs by sulforhodamine B assay relative to control; settings: SNB-19, 48 h, read-out: Activity
How it was run: (§1)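 NCI-60 single-dose screen. Cells were grown in RPMI 1640 with 5% FBS and 2 mM L-glutamine and plated at 5,000–40,000 cells/well. After an overnight preincubation at 37 °C in 5% CO2, compound was added at a final 10 µM from a DMSO stock, with DMSO/PBS controls. After 48 h, cells were TCA-fixed and stained with 0.4% SRB, and absorbance was read at 515 nm. Growth is given as a percentage of untreated control.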

NCI-H522 = assay: Growth inhibition of human NCI-H522 cells assessed as growth percentage at 10 uM incubated for 48 hrs by sulforhodamine B assay relative to control; settings: NCI-H522, 48 h, read-out: Activity
How it was run: (§2)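 NCI-60 one-dose screen. Cells in RPMI 1640 with 5% FBS and 2 mM L-glutamine, seeded at 5,000–40,000 cells/well according to doubling time, and preincubated overnight at 37 °C, 5% CO2. A time-zero plate was TCA-fixed at drug addition. Compound from DMSO stock, final 10 µM, 48 h; DMSO vehicle controls. Fixation with TCA, 10% final (16% for suspension cells). SRB stain, Tris solubilization, A515. Result given as % growth versus untreated cells.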

K562 = assay: Growth inhibition of human K562 cells assessed as growth percentage at 10 uM incubated for 48 hrs by sulforhodamine B assay relative to control; settings: K562, 48 h, read-out: Activity; how it was run: as §2
U-251 = assay: Growth inhibition of human U251 cells assessed as growth percentage at 10 uM incubated for 48 hrs by sulforhodamine B assay relative to control; settings: U-251, 48 h, read-out: Activity; how it was run: as §1
SK-MEL-2 = assay: Growth inhibition of human SK-MEL-2 cells assessed as growth percentage at 10 uM incubated for 48 hrs by sulforhodamine B assay relative to control; settings: SK-MEL-2, 48 h, read-out: Activity; how it was run: as §1
LOX IMVI = assay: Growth inhibition of human LOXIMVI cells assessed as growth percentage at 10 uM incubated for 48 hrs by sulforhodamine B assay relative to control; settings: read-out: Activity; how it was run: as §2
MCF7 = assay: Growth inhibition of human MCF7 cells assessed as growth percentage at 10 uM incubated for 48 hrs by sulforhodamine B assay relative to control; settings: MCF7, 48 h, read-out: Activity; how it was run: as §2
BT-549 = assay: Growth inhibition of human BT549 cells assessed as growth percentage at 10 uM incubated for 48 hrs by sulforhodamine B assay relative to control; settings: BT-549, 48 h, read-out: Activity
How it was run: (§3)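 NCI-60 one-dose screen: cells in RPMI 1640 with 5% FBS and 2 mM L-glutamine, plated at 5,000–40,000 cells/well and preincubated 24 h at 37 °C, 5% CO2. Compound is added from a DMSO stock to a final 10 µM and incubated 48 h. Cells are TCA-fixed and stained with sulforhodamine B, read at 515 nm. Output is % growth versus untreated control, with a time-zero plate.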

SR = assay: Growth inhibition of human SR cells assessed as growth percentage at 10 uM incubated for 48 hrs by sulforhodamine B assay relative to control; settings: read-out: Activity; how it was run: as §1
M14 = assay: Growth inhibition of human M14 cells assessed as growth percentage at 10 uM incubated for 48 hrs by sulforhodamine B assay relative to control; settings: M14, 48 h, read-out: Activity; how it was run: as §2
A549 = assay: Growth inhibition of human A549/ATCC cells assessed as growth percentage at 10 uM incubated for 48 hrs by sulforhodamine B assay relative to control; settings: A549, 48 h, read-out: Activity; how it was run: as §3
SK-MEL-5 = assay: Growth inhibition of human SK-MEL-5 cells assessed as growth percentage at 10 uM incubated for 48 hrs by sulforhodamine B assay relative to control; settings: SK-MEL-5, 48 h, read-out: Activity; how it was run: as §1
HCT-15 = assay: Growth inhibition of human HCT15 cells assessed as growth percentage at 10 uM incubated for 48 hrs by sulforhodamine B assay relative to control; settings: HCT-15, 48 h, read-out: Activity; how it was run: as §3
UACC-257 = assay: Growth inhibition of human UACC257 cells assessed as growth percentage at 10 uM incubated for 48 hrs by sulforhodamine B assay relative to control; settings: UACC-257, 48 h, read-out: Activity; how it was run: as §1
Hs-578T = assay: Growth inhibition of human Hs 578T cells assessed as growth percentage at 10 uM incubated for 48 hrs by sulforhodamine B assay relative to control; settings: read-out: Activity; how it was run: as §2
CCRF-CEM = assay: Growth inhibition of human CCRF-CEM cells assessed as growth percentage at 10 uM incubated for 48 hrs by sulforhodamine B assay relative to control; settings: read-out: Activity; how it was run: as §3
EKVX = assay: Growth inhibition of human EKVX cells assessed as growth percentage at 10 uM incubated for 48 hrs by sulforhodamine B assay relative to control; settings: read-out: Activity; how it was run: as §3
OVCAR-4 = assay: Growth inhibition of human OVCAR4 cells assessed as growth percentage at 10 uM incubated for 48 hrs by sulforhodamine B assay relative to control; settings: OVCAR-4, 48 h, read-out: Activity; how it was run: as §2
SF-295 = assay: Growth inhibition of human SF295 cells assessed as growth percentage at 10 uM incubated for 48 hrs by sulforhodamine B assay relative to control; settings: SF-295, 48 h, read-out: Activity; how it was run: as §1
RPMI-8226 = assay: Growth inhibition of human RPMI8226 cells assessed as growth percentage at 10 uM incubated for 48 hrs by sulforhodamine B assay relative to control; settings: RPMI-8226, 48 h, read-out: Activity; how it was run: as §1
MDA-MB-231 = assay: Growth inhibition of human MDA-MB-231 cells assessed as growth percentage at 10 uM incubated for 48 hrs by sulforhodamine B assay relative to control; settings: MDA-MB-231, 48 h, read-out: Activity; how it was run: as §2
SF-539 = assay: Growth inhibition of human SF539 cells assessed as growth percentage at 10 uM incubated for 48 hrs by sulforhodamine B assay relative to control; settings: SF-539, 48 h, read-out: Activity; how it was run: as §1
UACC-62 = assay: Growth inhibition of human UACC62 cells assessed as growth percentage at 10 uM incubated for 48 hrs by sulforhodamine B assay relative to control; settings: UACC-62, 48 h, read-out: Activity; how it was run: as §1
HL-60(TB) = assay: Growth inhibition of human HL-60(TB) cells assessed as growth percentage at 10 uM incubated for 48 hrs by sulforhodamine B assay relative to control; settings: HL-60, 48 h, read-out: Activity
How it was run: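 NCI-60 single-dose screen. Cells in RPMI 1640 with 5% FBS and 2 mM L-glutamine are plated at 5,000–40,000 cells/well and preincubated overnight at 37 °C, 5% CO2. Compound is added from a DMSO stock at 10 µM final for 48 h. Cells are TCA-fixed (suspension cells 16% final) and stained with SRB. Absorbance is read at 515 nm, and percentage growth is calculated against untreated controls with a time-zero plate.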

Row | Compound | growth at 10 µM (SNB-19) | growth at 10 µM (NCI-H522) | growth at 10 µM (K562) | growth at 10 µM (U-251) | growth at 10 µM (SK-MEL-2) | growth at 10 µM (LOX IMVI) | growth at 10 µM (MCF7) | growth at 10 µM (BT-549) | growth at 10 µM (M14) | growth at 10 µM (A549) | growth at 10 µM (SK-MEL-5) | growth at 10 µM (HCT-15) | growth at 10 µM (UACC-257) | growth at 10 µM (Hs-578T) | growth at 10 µM (EKVX) | growth at 10 µM (OVCAR-4) | growth at 10 µM (SF-295) | growth at 10 µM (RPMI-8226) | growth at 10 µM (MDA-MB-231) | growth at 10 µM (SF-539) | further results
1 | CC1=C(C(=O)OC(C)C)C(c2ccc3c(c2)OCO3)NC(=S)N1 (racemic) | 95.5% | 86.4% | 107% | 102% | 102% | 97.3% | 98.7% | 96% | 99% | 104% | 98.5% | 100% | 100% | 97.3% | 94.4% | 98.4% | 95.8% | 87.7% | 101% | 98.9% | growth at 10 µM (SR): 103%; growth at 10 µM (CCRF-CEM): 105%; growth at 10 µM (UACC-62): 85.2%; growth at 10 µM (HL-60(TB)): 105%
2 | CC(=O)N1C(=S)NC(C)=C(C(=O)OCC(C)C)C1c1ccc2c(c1)OCO2 (racemic) | 97.9% | 74.9% | 78.2% | 87.5% | 102% | 97.5% | 104% | 86.1% | 96.4% | 95.9% | 100% | 93.3% | 99.5% | 89.2% | 99.8% | 79.6% | 101% | 54.8% | 88.7% | 101% | growth at 10 µM (SR): 80%; growth at 10 µM (UACC-62): 85.7%; growth at 10 µM (HL-60(TB)): 98.5%
3 | CC(=O)N1C(=S)NC(C)=C(C(=O)OCc2ccccc2)C1c1ccc2c(c1)OCO2 (racemic) | 87.8% | 75.7% | 55.4% | 58.2% | 88.6% | 74.1% | 92.1% | 88.8% | 54% | 95.6% | 91.2% | 83.8% | 77.7% | 76.8% | 96.8% | 99.3% | 96.4% | 54.8% | 84.5% | 84.2% | growth at 10 µM (UACC-62): 75.3%; growth at 10 µM (HL-60(TB)): 33.6%
